Laboratory results published in ChEMBL document CHEMBL1799979, “Antifolate and antiproliferative activity of 6,8,10-triazaspiro[4.5]deca-6,8-dienes and 1,3,5-triazaspiro[5.5]undeca-1,3-dienes” (Bioorg Med Chem, 2010).

Legend:
Dihydrofolate reductase = target: T1, Dihydrofolate reductase (Bos taurus, UniProt P00376); test: Inhibition of bovine liver DHFR using dihydrofolic acid substrate by UV-visible spectrophotometry
T1 sequence (P00376 whole entry): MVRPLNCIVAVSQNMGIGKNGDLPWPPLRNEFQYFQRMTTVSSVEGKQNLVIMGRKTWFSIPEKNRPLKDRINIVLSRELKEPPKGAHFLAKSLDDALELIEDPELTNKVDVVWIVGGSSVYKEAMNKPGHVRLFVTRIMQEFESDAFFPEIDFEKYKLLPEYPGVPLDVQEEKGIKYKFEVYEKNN

A549 [1] = test: Antiproliferative activity against human A549 cells after 72 hrs by fluorometric microculture cytotoxicity assay; conditions: A549, 72 h
A549 [2] = test: Growth inhibition of human A549 cells assessed as cell growth at 6.4 uM after 72 hrs by fluorometric microculture cytotoxicity assay relative to untreated control; format: functional; conditions: A549, 72 h, read-out: Activity
How it was run: (§1)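 A549 cells were seeded and incubated 24 h, then medium was swapped for medium holding a fixed compound concentration alone, or with 20 µM thymidine, 100 µM hypoxanthine, or both. Twelve wells were used per solution, with solvent-matched controls. After 72 h, cells were PBS-washed, given FDA 2 µg/mL for 45 min at 37 °C, and fluorescence read at ex 485/em 535 nm. Growth is relative to control, as mean (SEM), n = 3.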

A549 [3] = test: Growth inhibition of human A549 cells assessed as cell growth at 6.4 uM after 72 hrs by fluorometric microculture cytotoxicity assay in presence of 100 uM hypoxanthine and 20 uM thymidine relative to untreated control; format: functional; design: scale not given: the % may be the effect or the level left; how it was run: as §1
A549 [4] = test: Growth inhibition of human A549 cells assessed as cell growth at 6.4 uM after 72 hrs by fluorometric microculture cytotoxicity assay in presence of 20 uM thymidine relative to untreated control; format: functional; design: scale not given: the % may be the effect or the level left; how it was run: as §1
A549 [5] = test: Growth inhibition of human A549 cells assessed as cell growth at 6.4 uM after 72 hrs by fluorometric microculture cytotoxicity assay in presence of 100 uM hypoxanthine relative to untreated control; format: functional; design: scale not given: the % may be the effect or the level left; how it was run: as §1
A549 [6] = test: Growth inhibition of human A549 cells assessed as cell growth at 370 nM after 72 hrs by fluorometric microculture cytotoxicity assay in presence of 100 uM hypoxanthine and 20 uM thymidine relative to untreated control; format: functional; design: scale not given: the % may be the effect or the level left; how it was run: as §1
A549 [7] = test: Growth inhibition of human A549 cells assessed as cell growth at 370 nM after 72 hrs by fluorometric microculture cytotoxicity assay in presence of 100 uM hypoxanthine relative to untreated control; format: functional; design: scale not given: the % may be the effect or the level left; how it was run: as §1
A549 [8] = test: Growth inhibition of human A549 cells assessed as cell growth at 370 nM after 72 hrs by fluorometric microculture cytotoxicity assay in presence of 20 uM thymidine relative to untreated control; format: functional; design: scale not given: the % may be the effect or the level left; how it was run: as §1
A549 [9] = test: Growth inhibition of human A549 cells assessed as cell growth at 370 nM after 72 hrs by fluorometric microculture cytotoxicity assay relative to untreated control; format: functional; conditions: A549, 72 h, read-out: Activity; how it was run: as §1
A549 [10] = test: Growth inhibition of human A549 cells assessed as cell growth at 270 nM after 72 hrs by fluorometric microculture cytotoxicity assay in presence of 100 uM hypoxanthine relative to untreated control; format: functional; design: scale not given: the % may be the effect or the level left; how it was run: as §1
A549 [11] = test: Growth inhibition of human A549 cells assessed as cell growth at 270 nM after 72 hrs by fluorometric microculture cytotoxicity assay in presence of 20 uM thymidine relative to untreated control; format: functional; design: scale not given: the % may be the effect or the level left; how it was run: as §1
A549 [12] = test: Growth inhibition of human A549 cells assessed as cell growth at 270 nM after 72 hrs by fluorometric microculture cytotoxicity assay in presence of 100 uM hypoxanthine and 20 uM thymidine relative to untreated control; format: functional; design: scale not given: the % may be the effect or the level left; how it was run: as §1
A549 [13] = test: Growth inhibition of human A549 cells assessed as cell growth at 270 nM after 72 hrs by fluorometric microculture cytotoxicity assay relative to untreated control; format: functional; conditions: A549, 72 h, read-out: Activity; how it was run: as §1

Row | Compound | IC50 (Dihydrofolate reductase) | IC50 (A549 [1]) | also measured
1 | N#Cc1ccc(OCCCON2C(N)=NC(N)=NC23CCCCC3)cc1 | 9.7 nM | 116 nM | 
2 | NC1=NC2(CCCC2)N(OCCCOc2ccccc2)C(N)=N1 |  | 40.2 nM | 
3 | NC1=NC2(CCCCC2)N(OCCCOc2ccccc2)C(N)=N1 |  | 69.7 nM | 
4 | NC1=NC2(CCCC2)N(OCCCOc2ccc(F)cc2)C(N)=N1 | 10.1 nM | 58.8 nM | 
5 | Nc1nc2[nH]cc(CCc3ccc(C(=O)N[C@@H](CCC(=O)O)C(=O)O)cc3)c2c(=O)[nH]1 [PEMETREXED] |  |  | growth at 6.4 µM (A549 [2]): 11.7%; Activity (A549 [3]): 99.3%; Activity (A549 [4]): 84.5%; Activity (A549 [5]): 12.6%
6 | NC1=NC2(CCCCC2)N(OCCCOc2ccc(F)cc2)C(N)=N1 | 15.4 nM | 59.2 nM | 
7 | N#Cc1ccc(OCCCON2C(N)=NC(N)=NC23CCCC3)cc1 | 7.6 nM | 60.7 nM | 
8 | COc1ccc(OCCCON2C(N)=NC(N)=NC23CCCCC3)cc1 | 6.1 nM | 51.6 nM | 
9 | NC1=NC2(CCCCC2)N(OCCCOc2ccc(Cl)cc2)C(N)=N1 | 13.8 nM | 49.6 nM | 
10 | NC1=NC2(CCCC2)N(OCCCOc2ccc([N+](=O)[O-])cc2)C(N)=N1 | 8.4 nM | 65.8 nM | 
11 | NC1=NC2(CCCCC2)N(OCCCOc2ccc(S(N)(=O)=O)cc2)C(N)=N1 | 5.6 nM | 166 nM | 
12 | CC(C)(C)c1ccc(OCCCON2C(N)=NC(N)=NC23CCCC3)cc1 | 17 nM | 160 nM | 
13 | CC(=O)c1ccc(OCCCON2C(N)=NC(N)=NC23CCCCC3)cc1 | 13.3 nM | 145 nM | 
14 | CN(Cc1cnc2nc(N)nc(N)c2n1)c1ccc(C(=O)N[C@@H](CCC(=O)O)C(=O)O)cc1 [METHOTREXATE] |  | 37.4 nM | Activity (A549 [6]): 96.6%; Activity (A549 [7]): 16%; Activity (A549 [8]): 77.3%; growth at 0.37 µM (A549 [9]): 14.3%
15 | NC1=NC2(CCCCC2)N(OCCCOc2ccc([N+](=O)[O-])cc2)C(N)=N1 | 14.7 nM | 329 nM | 
16 | Cl.NC1=NC2(CCCC2)N(OCCCOc2ccc(Cl)cc2)C(N)=N1 | 7.2 nM | 27.1 nM | Activity (A549 [10]): 14.3%; Activity (A549 [11]): 68%; Activity (A549 [12]): 90%; growth at 0.27 µM (A549 [13]): 15.2%
17 | COc1ccc(OCCCON2C(N)=NC(N)=NC23CCCC3)cc1 | 11.2 nM | 59.1 nM | 
18 | CC(C)(C)c1ccc(OCCCON2C(N)=NC(N)=NC23CCCCC3)cc1 | 21.5 nM | 496 nM | 
19 | Cc1ccc(OCCCON2C(N)=NC(N)=NC23CCCCC3)cc1 | 17.5 nM | 83.3 nM | 
20 | CC(=O)c1ccc(OCCCON2C(N)=NC(N)=NC23CCCC3)cc1 | 9.2 nM | 59.8 nM | 
21 | Cc1ccc(OCCCON2C(N)=NC(N)=NC23CCCC3)cc1 | 9.5 nM | 48.1 nM | 
